Screens from PubChem.
Only some compounds are listed: those with a hit (about 1.9% of all), similar ones and a draw of the others.
ABHD5-PLIN5 inh: inhibitors of human ABHD5-perilipin-5 interaction. Q00G26+Q8WTS1. Split G. princeps luciferase complementation, luminescence, 4 h. AID 602281. hit rate 0.78% among 360,000. inhibition, % at 4 µM;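 active = inhibition above the mean inhibition across every tested compound plus 3 SD, cut at about 22% in these data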;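 also: 0% = DMSO only wells and the 100% control is not disclosed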
NadD inh: inhibitors of Staphylococcus aureus NadD; AID 602399; inhibition, % at 20 µM; hit rate 0.78% among 360,000; purified NadD enzyme, colorimetric absorbance read-out; in the data active = inhibition above about 26%
Rpn11 inh: blocks the human proteasome subunit Rpn11. human 26S proteasome, Ub4-pepOG fluorescence polarization; 20S core pre-blocked with epoxomicin. inhibition, % at 20 µM. hit rate 0.59% among 360,000. AID 588493;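 active = inhibition at 20 µM, scaled to each plate's controls, above about 33%, limit read from the data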
XiGFP reactiv: X-chromosome reactivation activator; AID 743238; activation, % at 7.58 µM; hit rate 0.055% among 360,000; XiGFP mouse fibroblasts, % GFP-positive cells imaging, 3 d; cells co-treated with 5-aza-dC sensitizer; scaled so ellipticine positive control = 100%;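 active = mean normalized replicate activation at least 10% and every replicate at or above 10%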;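 also: 0% = median of on-plate neutral control wells and 100% = ellipticine 6 µM median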
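System: XiGFP fibroblasts, SV40-immortalized. Medium: DMEM plus 5-aza-dC sensitizer. Doses: single point. Timing: 3 d treatment, 15 min room-temperature fixation. Control set: ellipticine 6 µM.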
Rin1-Abl PPI inh: blocks binding of human Rin1 to Abl; TR-FRET Rin1/Abl binding, biochemical; inhibition, % at 7.35 µM; hit rate 0.4% among 360,000; in the data active = inhibition above about 5%, passing the limit was not always enough
Rin1-Abl confirm: Rin1-Abl interaction inhibition confirmation. TR-FRET Rin1-Abl binding, purified proteins. inhibition, % at 7.35 µM. shares compounds with Rin1-Abl PPI inh. hit rate 49% among 1,300. AID 602124
GFP quench: GFP fluorescence interference artifact; shares compounds with Rin1-Abl PPI inh; inhibitors/quenchers counterscreen; inhibition, % at 6.75 µM; hit rate 8.5% among 1,300;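 also: ABL1-eGFP fusion protein alone without its partner RIN1-SBP; 0% = protein with vehicle and 100% = wells lacking protein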
Numbers without * were called inactive; . = not tested or not shown. Rule as the data show it, unless noted: active = inhibition above about 6.5%; inactive = the rest.

SMILES	ABHD5-PLIN5 inh	NadD inh	Rpn11 inh	XiGFP reactiv	Rin1-Abl PPI inh	Rin1-Abl confirm	GFP quench
Cc1nnc(N/N=C/c2ccc(Br)cc2)n1N	-27	0	-2	0	6.7*	-4	-2
C[n+]1c(-c2ccccc2)cc2c(=Cc3ccccc3)c3ccccc3n21	21	6	10	1	13*	-6	2
O=C(COc1ccc(F)cc1)NCC1(N2CCOCC2)CCCCC1	1	2	-4	0	11*	0	0
C[C@@H]1CCCCO[C@@H](CN(C)C(=O)Nc2ccc(F)cc2)[C@H](C)CN([C@H](C)CO)C(=O)c2cc(NS(=O)(=O)c3cn(C)cn3)ccc2O1	.	.	.	0	.	.	.
CNC(=O)C[C@H]1CC[C@@H]2[C@H](COc3ccc(NC(=O)Nc4cccc(C)c4)cc3C(=O)N2C)O1	.	.	.	0	.	.	.
CCC1C(=O)NCCN1C(=O)c1ccc(OC)c(OC2CCN(C(C)=O)CC2)c1 (stereo not drawn)	2	-2	4	0	8.4*	0	-2
CCOc1cc(/C=C2/C(=O)N(c3ccccc3)N=C2C)ccc1OC(=O)c1ccco1	-28	22	6	.	19*	-4	-4
Cc1ccc(-c2nnc(SCc3nc(N)nc(Nc4ccccc4C)n3)n2N)cc1	2	1	2	.	18*	0	-1
CO[C@H]1CN(C)C(=O)c2cc(NC(=O)c3cccc(Oc4ccccc4)c3)ccc2OC[C@@H](C)NC[C@@H]1C	.	.	.	0	.	.	.
C[C@@H]1CN([C@H](C)CO)C(=O)c2cccc(NC(=O)Nc3ccc(C(F)(F)F)cc3)c2O[C@@H]1CN(C)S(=O)(=O)c1ccccc1	.	.	.	-1	.	.	.
CC[n+]1c(/C=C(\C)OC)sc2ccccc21	0	0	24	0	3	.	.
O=C(N/N=C/c1cccc2ccccc12)c1cc2ccccc2o1	1	1	4	0	0	.	.
CC(=O)N1C[C@@H]2C(c3ccccc3)[C@@H](C1)N2CC(F)(F)F (stereo partly drawn)	.	.	.	0	.	.	.
Cc1ccc(C(C(=O)NCC2CCCO2)N(C(=O)c2snc(C(N)=O)c2N)c2ccc3c(c2)OCCO3)cc1 (stereo not drawn)	-4	9	2	1	13*	14*	-2
COc1ccc(C2C(C#N)=C(N)Oc3c2ccc2cccnc32)cc1OC (stereo not drawn)	-1	4	-8	0	-2	.	.
C[C@@H]1CCCCO[C@H](CN(C)S(C)(=O)=O)[C@H](C)CN([C@@H](C)CO)C(=O)c2cc(NC(=O)Nc3ccc(C(F)(F)F)cc3)ccc2O1	.	.	.	-1	.	.	.
CCOC(=O)CSc1ccc2nnc(-c3cccnc3)n2n1	0	2	-4	0	7.5*	-3	-1
Cc1ccccc1-n1c(SCC(=O)NC2CC2)nc2ccccc2c1=O	1	3	3	0	10*	0	0
C1CCC(c2nn3c(-c4n[nH]c5c4CCC5)nnc3s2)CC1	-1	0	-7	.	25*	14*	0
CCN(CC)CCCNC(=O)C1c2ccccc2Oc2ccccc21	1	-2	-4	.	5.0*	1	-1
CCCCOC(=O)C1=C(C)N(C)C(=O)NC1c1cc2c(cc1Br)OCO2 (stereo not drawn)	-1	1	2	0	-2	.	.
COc1ccc(-c2nsc3c(N4CCCCC4)ncnc23)cc1	-8	7	0	.	-3	.	.
C[C@@H]1CN([C@@H](C)CO)S(=O)(=O)c2ccc(-c3ccncc3)cc2O[C@@H]1CN(C)C(=O)Nc1ccc(C(F)(F)F)cc1	.	.	.	-1	.	.	.
CCNC(=O)[C@H]1[C@H](CO)[C@H]2Cn3c(ccc(-c4cccc(F)c4)c3=O)[C@@H]1N2C(C)=O	.	.	.	0	.	.	.
CC(=O)c1ccc2c(c1)C1C=CCC1C(C(=O)O)N2 (stereo not drawn)	4	19	13	0	14*	13*	43*
Cc1ccc(S(=O)(=O)N2CC=C(C(=O)NC3CCCC3)CC2)cc1	4	-7	5	0	9.4*	0	0
Cc1ccnc(NS(=O)(=O)c2ccc(N3C(=O)c4ccccc4C3=O)cc2)n1	1	1	-6	0	-2	.	.
